Laboratory results reported in ChEMBL document CHEMBL1139655, “Antimicrobial beta-peptoids by a block synthesis approach” (2006).
Values after ≈ are worked out from the molar mass of the structure shown.

What follows are compounds tested on Escherichia coli (assay: Antimicrobial activity against Escherichia coli ATCC 25922).
Format: functional
Procedure, shortened: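 Broth microdilution in trypticase soy broth; 2-fold serial dilutions giving final 512 to 1 µg/mL. Inoculum E. coli ATCC 25922 in TSB, final […] as printed. Incubated 37 °C for 24 h in plate reader, OD600 read every 20 min. MIC taken as lowest concentration preventing growth at 24 h.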

SMILES	MIC [µg/mL]
CC(=O)NCCC(=O)N(CCC(=O)N(CCCCN)CCC(=O)NCCC(=O)N(CCC(=O)N(CCCCN)CCC(=O)N[C@@H](CCCCN)C(N)=O)CC(C)C)CC(C)C	> 512
CC(=O)N(CCC(=O)N(CCN)CCC(=O)N(CCN)CCC(=O)N(CCC(=O)N(CCN)CCC(=O)N(CCN)CCC(=O)N[C@@H](CCCCN)C(N)=O)CC(C)C)CC(C)C	> 512
CC(=O)N(CCC(=O)N(CCCN(C)C)CCC(=O)N(CCC(=O)N(CCC(=O)N(CCCN(C)C)CCC(=O)N(CCC(=O)N(CCC(=O)N(CCCN(C)C)CCC(=O)N(CCC(=O)N[C@@H](CCCCN)C(N)=O)CC(C)C)Cc1ccccc1)CC(C)C)Cc1ccccc1)CC(C)C)Cc1ccccc1	128 (≈ 84.1 µM)
CC(=O)N(CCC(=O)N(CCCN(C)C)CCC(=O)N(CCC(=O)N(CCC(=O)N(CCCN(C)C)CCC(=O)N(CCC(=O)N(CCC(=O)N(CCCN(C)C)CCC(=O)N(CCC(=O)N(CCC(=O)N(CCCN(C)C)CCC(=O)N(CCC(=O)N(CCC(=O)N(CCCN(C)C)CCC(=O)N(CCC(=O)N(CCC(=O)N(CCCN(C)C)CCC(=O)N(CCC(=O)N[C@@H](CCCCN)C(N)=O)CC(C)C)Cc1ccccc1)CC(C)C)Cc1ccccc1)CC(C)C)Cc1ccccc1)CC(C)C)Cc1ccccc1)CC(C)C)Cc1ccccc1)CC(C)C)Cc1ccccc1	128 (≈ 44.8 µM)
CC(=O)NCCC(=O)N(CCC(=O)N(CCN)CCC(=O)NCCC(=O)N(CCC(=O)N(CCN)CCC(=O)NCCC(=O)N(CCC(=O)N(CCN)CCC(=O)NCCC(=O)N(CCC(=O)N(CCN)CCC(=O)NCCC(=O)N(CCC(=O)N(CCN)CCC(=O)NCCC(=O)N(CCC(=O)N(CCN)CCC(=O)NCCC(=O)N(CCC(=O)N(CCN)CCC(=O)N[C@@H](CCCCN)C(N)=O)CC(C)C)CC(C)C)CC(C)C)CC(C)C)CC(C)C)CC(C)C)CC(C)C	128 (≈ 53.9 µM)
CC(=O)N(CCC(=O)N(CCC(=O)N(CCN)CCC(=O)N(CCC(=O)N(CCC(=O)N(CCN)CCC(=O)N(CCC(=O)N(CCC(=O)N(CCN)CCC(=O)N(CCC(=O)N(CCC(=O)N(CCN)CCC(=O)N[C@@H](CCCCN)C(N)=O)CC(C)C)CC(C)C)CC(C)C)CC(C)C)CC(C)C)CC(C)C)CC(C)C)CC(C)C	256 (≈ 154 µM)
CC(=O)NCCC(=O)N(CCC(=O)N(CCCN(C)C)CCC(=O)NCCC(=O)N(CCC(=O)N(CCCN(C)C)CCC(=O)NCCC(=O)N(CCC(=O)N(CCCN(C)C)CCC(=O)NCCC(=O)N(CCC(=O)N(CCCN(C)C)CCC(=O)NCCC(=O)N(CCC(=O)N(CCCN(C)C)CCC(=O)NCCC(=O)N(CCC(=O)N(CCCN(C)C)CCC(=O)NCCC(=O)N(CCC(=O)N(CCCN(C)C)CCC(=O)NCCC(=O)N(CCC(=O)N(CCCN(C)C)CCC(=O)N[C@@H](CCCCN)C(N)=O)CC(C)C)CC(C)C)CC(C)C)CC(C)C)CC(C)C)CC(C)C)CC(C)C)CC(C)C	> 512
CC(=O)N(CCC(=O)N(CCCN(C)C)CCC(=O)N(CCC(=O)N(CCC(=O)N(CCCN(C)C)CCC(=O)N(CCC(=O)N(CCC(=O)N(CCCN(C)C)CCC(=O)N(CCC(=O)N(CCC(=O)N(CCCN(C)C)CCC(=O)N(CCC(=O)N(CCC(=O)N(CCCN(C)C)CCC(=O)N(CCC(=O)N[C@@H](CCCCN)C(N)=O)CC(C)C)Cc1ccccc1)CC(C)C)Cc1ccccc1)CC(C)C)Cc1ccccc1)CC(C)C)Cc1ccccc1)CC(C)C)Cc1ccccc1	128 (≈ 53.1 µM)
CC(=O)N(CCC(=O)N(CCC(=O)N(CCN)CCC(=O)N(CCC(=O)N(CCC(=O)N(CCN)CCC(=O)N(CCC(=O)N(CCC(=O)N(CCN)CCC(=O)N(CCC(=O)N(CCC(=O)N(CCN)CCC(=O)N(CCC(=O)N(CCC(=O)N(CCN)CCC(=O)N[C@@H](CCCCN)C(N)=O)CC(C)C)CC(C)C)CC(C)C)CC(C)C)CC(C)C)CC(C)C)CC(C)C)CC(C)C)CC(C)C)CC(C)C	256 (≈ 126 µM)
CC(=O)N(CCC(=O)N(CCC(=O)N(CCCN(C)C)CCC(=O)N(CCC(=O)N(CCC(=O)N(CCCN(C)C)CCC(=O)N(CCC(=O)N(CCC(=O)N(CCCN(C)C)CCC(=O)N[C@@H](CCCCN)C(N)=O)CC(C)C)Cc1ccccc1)CC(C)C)Cc1ccccc1)CC(C)C)Cc1ccccc1	512 (≈ 337 µM)
CC(=O)NCCC(=O)N(CCC(=O)N(CCN)CCC(=O)NCCC(=O)N(CCC(=O)N(CCN)CCC(=O)NCCC(=O)N(CCC(=O)N(CCN)CCC(=O)NCCC(=O)N(CCC(=O)N(CCN)CCC(=O)NCCC(=O)N(CCC(=O)N(CCN)CCC(=O)N[C@@H](CCCCN)C(N)=O)CC(C)C)CC(C)C)CC(C)C)CC(C)C)CC(C)C	256 (≈ 146 µM)
CC(=O)N(CCC(=O)N(CCC(=O)N(CCCCN)CCC(=O)N[C@@H](CCCCN)C(N)=O)CC(C)C)CC(C)C	> 512
CC(=O)N(CCC(=O)N(CCC(=O)N(CCCCN)CCC(=O)N(CCC(=O)N(CCC(=O)N(CCCCN)CCC(=O)N[C@@H](CCCCN)C(N)=O)CC(C)C)CC(C)C)CC(C)C)CC(C)C	> 512
CC(=O)N(CCC(=O)N(CCC(=O)N(CCCCN)CCC(=O)N(CCC(=O)N(CCC(=O)N(CCCCN)CCC(=O)N(CCC(=O)N(CCC(=O)N(CCCCN)CCC(=O)N[C@@H](CCCCN)C(N)=O)CC(C)C)CC(C)C)CC(C)C)CC(C)C)CC(C)C)CC(C)C	> 512
CC(=O)N(CCC(=O)N(CCC(=O)N(CCN)CCC(=O)N(CCC(=O)N(CCC(=O)N(CCN)CCC(=O)N(CCC(=O)N(CCC(=O)N(CCN)CCC(=O)N[C@@H](CCCCN)C(N)=O)CC(C)C)CC(C)C)CC(C)C)CC(C)C)CC(C)C)CC(C)C	> 512
CC(=O)NCCC(=O)N(CCC(=O)N(CCCCN)CCC(=O)NCCC(=O)N(CCC(=O)N(CCCCN)CCC(=O)NCCC(=O)N(CCC(=O)N(CCCCN)CCC(=O)N[C@@H](CCCCN)C(N)=O)CC(C)C)CC(C)C)CC(C)C	512 (≈ 424 µM)
CC(=O)N(CCC(=O)N(CCC(=O)N(CCCN(C)C)CCC(=O)N(CCC(=O)N(CCC(=O)N(CCCN(C)C)CCC(=O)N(CCC(=O)N(CCC(=O)N(CCCN(C)C)CCC(=O)N(CCC(=O)N(CCC(=O)N(CCCN(C)C)CCC(=O)N[C@@H](CCCCN)C(N)=O)CC(C)C)Cc1ccccc1)CC(C)C)Cc1ccccc1)CC(C)C)Cc1ccccc1)CC(C)C)Cc1ccccc1	128 (≈ 65.1 µM)
CC(=O)N(CCC(=O)N(CCC(=O)N(CCCN(C)C)CCC(=O)N(CCC(=O)N(CCC(=O)N(CCCN(C)C)CCC(=O)N(CCC(=O)N(CCC(=O)N(CCCN(C)C)CCC(=O)N(CCC(=O)N(CCC(=O)N(CCCN(C)C)CCC(=O)N(CCC(=O)N(CCC(=O)N(CCCN(C)C)CCC(=O)N[C@@H](CCCCN)C(N)=O)CC(C)C)Cc1ccccc1)CC(C)C)Cc1ccccc1)CC(C)C)Cc1ccccc1)CC(C)C)Cc1ccccc1)CC(C)C)Cc1ccccc1	128 (≈ 53.1 µM)
CC(=O)NCCC(=O)N(CCC(=O)N(CCCN(C)C)CCC(=O)NCCC(=O)N(CCC(=O)N(CCCN(C)C)CCC(=O)NCCC(=O)N(CCC(=O)N(CCCN(C)C)CCC(=O)NCCC(=O)N(CCC(=O)N(CCCN(C)C)CCC(=O)NCCC(=O)N(CCC(=O)N(CCCN(C)C)CCC(=O)N[C@@H](CCCCN)C(N)=O)CC(C)C)CC(C)C)CC(C)C)CC(C)C)CC(C)C	> 512
CC(=O)NCCC(=O)N(CCC(=O)N(CCN)CCC(=O)NCCC(=O)N(CCC(=O)N(CCN)CCC(=O)NCCC(=O)N(CCC(=O)N(CCN)CCC(=O)NCCC(=O)N(CCC(=O)N(CCN)CCC(=O)NCCC(=O)N(CCC(=O)N(CCN)CCC(=O)NCCC(=O)N(CCC(=O)N(CCN)CCC(=O)NCCC(=O)N(CCC(=O)N(CCN)CCC(=O)NCCC(=O)N(CCC(=O)N(CCN)CCC(=O)N[C@@H](CCCCN)C(N)=O)CC(C)C)CC(C)C)CC(C)C)CC(C)C)CC(C)C)CC(C)C)CC(C)C)CC(C)C	256 (≈ 95.3 µM)
CC(=O)NCCC(=O)N(CCC(=O)N(CCCN(C)C)CCC(=O)NCCC(=O)N(CCC(=O)N(CCCN(C)C)CCC(=O)NCCC(=O)N(CCC(=O)N(CCCN(C)C)CCC(=O)NCCC(=O)N(CCC(=O)N(CCCN(C)C)CCC(=O)NCCC(=O)N(CCC(=O)N(CCCN(C)C)CCC(=O)NCCC(=O)N(CCC(=O)N(CCCN(C)C)CCC(=O)NCCC(=O)N(CCC(=O)N(CCCN(C)C)CCC(=O)N[C@@H](CCCCN)C(N)=O)CC(C)C)CC(C)C)CC(C)C)CC(C)C)CC(C)C)CC(C)C)CC(C)C	> 512
